From PubChem BioAssay
TRPC4 PAM = positive allosteric modulators of TRPC4, primary screen, cell-based, mouse TRPC4beta, HEK293 mu-opioid, Fluo-4 calcium. Short transient receptor potential channel 4 (Mus musculus), Q9QUQ5. DAMGO EC20, Fluo-4 Ca2+ flux; hits give high values. B-score at 10 µM. 310,000 tested, 0.42% active. AID 2227, 2009;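 active = B-score of calcium response area above 5 SD of library B-scores, with initial fluorescence ratio within 5 SD of library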
TRPC6 inh = mouse TRPC6 channel inhibitors, primary screen, cell-based, HEK293, membrane potential dye. 310,000 tested, 1.1% active. Short transient receptor potential channel 6 (Mus musculus), Q61143. B-score at 10 µM. ACh-evoked depolarization; hits give low values;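 active = B-score under library mean minus 3 SD, initial fluorescence not abnormally high, positive integrated signal ratio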;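 note: B-score derived from integrated fluorescence ratio over the kinetic read; more negative B-score means stronger inhibition of depolarization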
Target sequence (Q61143 whole entry, looked up): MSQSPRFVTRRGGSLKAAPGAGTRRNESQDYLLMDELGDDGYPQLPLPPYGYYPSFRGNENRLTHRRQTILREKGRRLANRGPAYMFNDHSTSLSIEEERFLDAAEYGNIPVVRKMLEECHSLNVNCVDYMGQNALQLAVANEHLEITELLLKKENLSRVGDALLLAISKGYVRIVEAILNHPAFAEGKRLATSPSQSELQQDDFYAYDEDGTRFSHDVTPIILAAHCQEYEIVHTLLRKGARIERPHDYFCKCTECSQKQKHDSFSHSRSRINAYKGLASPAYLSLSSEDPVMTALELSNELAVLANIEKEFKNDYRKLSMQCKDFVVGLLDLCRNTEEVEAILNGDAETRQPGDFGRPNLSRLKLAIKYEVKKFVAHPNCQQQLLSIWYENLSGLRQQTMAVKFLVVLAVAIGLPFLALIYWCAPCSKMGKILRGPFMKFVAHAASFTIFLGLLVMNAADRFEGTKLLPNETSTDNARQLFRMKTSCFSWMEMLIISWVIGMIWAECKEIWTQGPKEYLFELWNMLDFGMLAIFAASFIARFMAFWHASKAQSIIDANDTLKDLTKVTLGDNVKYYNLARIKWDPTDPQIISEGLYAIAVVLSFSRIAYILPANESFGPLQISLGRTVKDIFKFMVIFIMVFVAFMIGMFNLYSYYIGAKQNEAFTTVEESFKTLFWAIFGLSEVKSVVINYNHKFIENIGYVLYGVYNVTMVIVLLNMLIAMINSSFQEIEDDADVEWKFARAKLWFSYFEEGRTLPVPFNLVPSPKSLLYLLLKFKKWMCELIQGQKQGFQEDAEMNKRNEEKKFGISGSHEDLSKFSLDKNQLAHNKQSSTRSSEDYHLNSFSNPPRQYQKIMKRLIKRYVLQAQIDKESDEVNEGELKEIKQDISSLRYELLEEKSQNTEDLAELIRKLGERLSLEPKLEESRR
TRPC4 agonist = activators of mouse TRPC4 channel, primary screen, Fluo4 calcium, HEK293 TRPC4beta/mu-opioid cells. Short transient receptor potential channel 4 (Mus musculus), Q9QUQ5. Fluo4 calcium fluorescence; hits give high values. B-score at 10 µM. 310,000 tested, 0.49% active;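 active = B-score above 5 SD of library B-scores, and initial fluorescence ratio not above library mean plus 5 SD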;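 note: positive B-score marks a calcium rise read as TRPC4 activation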
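System – HEK293 cells stably co-expressing mouse TRPC4beta and mu-opioid receptor · Signal – Fluo4 calcium-sensitive dye fluorescence, kinetic, 1 Hz baseline · Benchmarks – buffer (low) and maximal DAMGO (high) · Read-out – B score of integrated fluorescence ratio per well · Incubation – dye loading 45 min room temperature, 110 s kinetic read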
Kir21 inh = inhibitors of mouse Kir2.1 inward-rectifier potassium channel; B-score at 10 µM; Inward rectifier potassium channel 2 (Mus musculus), P35561; HEK293-Kir2.1, FluxOR thallium flux fluorescence; hits give low values; 310,000 tested, 0.85% active;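 active = fluorescence ratio B-score at or below minus 3 SD of library scores, with starting-brightness B-score within 2 SD, cut at about -4.2 in these data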;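 note: channel flux triggered by added potassium and thallium sulfate stimulus; B-score of peak minus minimum fluorescence over baseline after thallium stimulus; more negative B-score means stronger Kir2.1 block with less thallium influx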
TRPC4 inh = inhibitors of mouse TRPC4 channel, primary screen, Fluo4 calcium, HEK293 TRPC4beta/mu-opioid cells | DAMGO-evoked Fluo4 calcium flux; hits give low values | B-score at 10 µM | 300,000 tested, 0.39% active | AID 2247, 2010;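 active = B-score over 3 SD under the library average, no early fluorescence shift, positive overall ratio signal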
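Material: HEK293 cells with stable TRPC4beta plus mu-opioid receptor expression; probe or stimulus: DAMGO in two steps, submaximal then maximal; technique: Fluo4 calcium fluorescence by kinetic imaging, 5 s 1 Hz baseline; measure: integrated fluorescence ratio relative to baseline, converted to per-well B score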
TRPC6 activator = mouse TRPC6 channel activators, primary screen, cell-based, HEK293, membrane potential dye | HEK293-TRPC6 membrane potential dye fluorescence; hits give high values | B-score at 10 µM | 310,000 tested, 0.13% active | Short transient receptor potential channel 6 (Mus musculus), Q61143;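 active = B-score of the integrated fluorescence ratio above library mean plus 3 SD, and starting fluorescence ratio within library mean plus 5 SD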;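 note: higher score means more depolarization so channel activation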
TRPC4 sel inh 2 = second check of whether TRPC6 inhibitors also affect mouse TRPC4 | shares compounds with TRPC6 inh | HEK293 TRPC4/MOR, membrane potential dye fluorescence; channel activated by saturating DAMGO dose | inhibition, % at 10 µM | 920 tested, 42% active | AID 2776;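 active = compounds whose fluorescence signal differed from control wells by over 3 SD, either direction, in both duplicate plates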
TRPC4 spec = mouse TRPC4 modulation by TRPC6 hits, confirmation, selectivity assay for TRPC6 inhibitor project, cell-based, HEK293 TRPC4/mu-opioid, membrane potential dye; shares compounds with TRPC6 inh; membrane potential fluorescence; activity change, negative = inhibition, % at 10 µM; 920 tested, 61% active;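 active = rise or fall in signal beyond 3 SD of buffer-only wells in both replicate plates, either sign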;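 note: integrated kinetic ratio of fluorescence range over baseline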
HEK293 MPD ctr 2-1 = nonspecific membrane potential effects, parental HEK293, confirmation, counter-screen for TRPC6 inhibitor project, cell-based, second counter screen; shares compounds with TRPC6 inh; parental HEK293 membrane potential dye fluorescence; maximal acetylcholine challenge after compound addition; signal change vs control, % at 10 µM; 920 tested, 31% active;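 active = membrane potential signal moving either way by over 3 SD of the maximum-effect control, in both duplicate plates, meaning non-specific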
HEK293 MPD ctr-1 = membrane potential modulation in parental HEK293, confirmation, counter-screen for TRPC6 inhibitor project, cell-based; shares compounds with TRPC6 inh; AID 2780, 2010; parental HEK293 membrane potential dye fluorescence; membrane potential signal change, % at 10 µM; 920 tested, 60% active;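 active = membrane potential signal shifting up or down by more than 3 SD of buffer-only wells, on both duplicate plates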
HEK293 MPD ctr-2 = parental HEK293 membrane potential modulation, confirmation, counter-screen for TRPC6 modulator project, cell-based | shares compounds with TRPC6 inh | membrane potential dye fluorescence | membrane potential signal change, % at 10 µM | 2,400 tested, 51% active | AID 488924, 2010;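 active = membrane potential signal moves up or down beyond 5 SD from buffer-only wells, on both duplicate plates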
HEK293 MPD ctr 2-2 = parental HEK293 nonspecific activity of TRPC6 modulators, second screen; shares compounds with TRPC6 inh; membrane potential dye fluorescence; after compound, maximal acetylcholine stimulation; inhibition, % at 10 µM; 2,400 tested, 14% active;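 active = membrane potential signal drops by more than 5 SD from the mean control signal, in both duplicate plates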
TRPC4/MOR mod = TRPC4 modulation by TRPC6 hit compounds, confirmation, selectivity assay for TRPC6 modulator project, cell-based, HEK293 TRPC4/mu-opioid, membrane potential dye, mouse. percent change from control (negative = decrease, positive = increase), % at 10 µM. shares compounds with TRPC6 inh. AID 488927, 2010. 2,400 tested, 69% active. membrane potential fluorescence;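 active = membrane potential signal moved up or down beyond 5 SD of buffer control wells, in both duplicate plates, actives on both sides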
TRPC4/MOR inh 2 = second check of whether TRPC6 modulators also affect mouse TRPC4 | shares compounds with TRPC6 inh | HEK293 TRPC4/mu-opioid, membrane potential dye fluorescence; stimulated with maximal-effect DAMGO | inhibition, % at 10 µM | 2,400 tested, 55% active | AID 488928;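 active = drop in membrane potential signal beyond 5 SD of the control wells in both duplicate plates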;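 note: TRPC4 counter screen for TRPC6 hits run under conditions tuned for TRPC6 not TRPC4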
TRPC6 block conf = mouse TRPC6 channel inhibitors, confirmation, HEK293 cells, membrane potential dye, duplicate | shares compounds with TRPC6 inh | ACh-evoked depolarization | inhibition, % at 10 µM | 3,300 tested, 43% active;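 active = fluorescence ratio falls more than 5 SD below the full-stimulation control mean, in both duplicate runs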;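 note: integrated fluorescence ratio of peak minus minimum over baseline after agonist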
TRPC6 act conf = mouse TRPC6 channel activators, confirmation, HEK293 cells, membrane potential dye, duplicate; shares compounds with TRPC6 inh; HEK293-TRPC6 membrane potential dye fluorescence, FDSS; activation, % at 10 µM; 2,800 tested, 11% active; AID 488961, 2010;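 active = ratio signal rise beyond 5 SD above unstimulated control wells' mean, seen in both duplicate runs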
Numbers stand for hits; - = inactive; . = no result shown. Shown are actives, neighbours in structure and some others; about 2.9% of the full set was active somewhere.

SMILES | TRPC4 PAM | TRPC6 inh | TRPC4 agonist | Kir21 inh | TRPC4 inh | TRPC6 activator | TRPC4 sel inh 2 | TRPC4 spec | HEK293 MPD ctr 2-1 | HEK293 MPD ctr-1 | HEK293 MPD ctr-2 | HEK293 MPD ctr 2-2 | TRPC4/MOR mod | TRPC4/MOR inh 2 | TRPC6 block conf | TRPC6 act conf
C=C(C)CC1(NC(C)c2ccccc2)CCCCC1 (centres undefined) | - | -5.1 | - | -4.9 | - | - | . | . | . | . | - | - | 24% | - | - | -
CCN(CC)CCN(C(=O)C1=COCCO1)c1nc2cc(C)cc(C)c2s1 | - | -6.65 | - | - | - | - | 44.0% | - | - | 0.6% | . | . | . | . | - | -
Cc1nn(Cc2ccc(F)cc2Cl)c(C)c1[N+](=O)[O-] | - | - | - | - | - | - | . | . | . | . | . | . | . | . | . | .
CCOC(=O)c1nnn2c1nc(N1CCN(C)CC1)c1ccccc12 | - | -8.43 | - | - | - | - | . | . | . | . | -238.5% | 73.5% | -42.0% | 53.0% | 61.0% | -
COCCCn1c(SCC(=O)Nc2sc3c(c2C#N)CCCC3)nnc1-c1ccncc1 | - | - | - | - | - | - | . | . | . | . | . | . | . | . | . | .
Cc1nc2ccccn2c1/C(O)=C1\C(=O)C(=O)N(CCN2CCOCC2)C1c1cccs1 (centres undefined) | - | - | - | - | - | - | . | . | . | . | . | . | . | . | . | .
COc1ccc(OC)c(CN(CCN2CCOCC2)S(=O)(=O)c2ccc(NC(C)=O)cc2)c1 | - | - | - | - | - | - | . | . | . | . | . | . | . | . | . | .
Cc1ccsc1C(=O)C1CCCN(Cc2cccn2-c2ccc(Cl)cn2)C1 (centres undefined) | - | -6 | - | -4.6 | - | - | . | . | . | . | - | - | - | 90% | 54% | .
